SKKanGAS inh: SKKanGAS growth inhibition; S. pyogenes SKKanGAS, kanamycin growth, BacTiter-Glo, 6 h; 1.3% of 300,000 active; inhibition, % at 7.5 µM;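 active means mean replicate score, as percent of positive control median, at least 50; inconclusive means mean below 50 but one replicate at or above 50; inactive means mean and every replicate below 50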;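 further: strain carries kanamycin resistance gene driven by streptokinase promoter and grows in 40 µg/ml kanamycin; loss of luminescence reflects streptokinase promoter inhibition or plain growth inhibition; 0% = median of DMSO wells and 100% = positive control at its reference dose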
Calb FLC: C. albicans growth modulation with fluconazole. C. albicans CaCi-2 (fluconazole-resistant clinical isolate) + fluconazole, Alamar Blue growth, 48 h. 0.57% of 300,000 active. growth inhibition, % (no concentration beside the values). AID 1979;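 active means growth inhibition above about 58% in most replicates, limit read from the data, passing the limit was not always enough; inconclusive means exactly half the replicates above a set limit; inactive means most replicates below a set limit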;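 further: all wells also contain fluconazole at 8 µg/ml as a sub-toxic cotreatment; 0% = median of DMSO wells and 100% = median of geldanamycin control wells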
Beta cell apopt: blocks beta cell apoptosis; INS-1E cytokine-induced death, ATP luminescence, 48 h; percent of positive-control rescue, neutral wells zero; protection from apoptosis, % (concentration not given with the values); 0.8% of 300,000 active; AID 435005;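 active means Every replicate reaches about 75%, or at least half do and their mean reaches it too, limit read from the data; inconclusive means At least half of replicates reach the limit but their mean does not; inactive means Under half of replicates reach the limit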;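 further: 0% = cytokine-treated negative control wells and 100% = positive control rescue; higher means more ATP so stronger rescue from cytokine killing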
Mdm2-MdmX inh: disrupts the human Mdm2-MdmX interaction; O15151+Q00987; SaOS-2 split-luciferase Mdm2/MdmX complementation, luminescence; inhibition, % at 8 µM; 3% of 330,000 active; AID 485346;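 active means inhibition of at least 50% at 8 µM in the primary screen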
Target sequence (O15151 whole entry, looked up): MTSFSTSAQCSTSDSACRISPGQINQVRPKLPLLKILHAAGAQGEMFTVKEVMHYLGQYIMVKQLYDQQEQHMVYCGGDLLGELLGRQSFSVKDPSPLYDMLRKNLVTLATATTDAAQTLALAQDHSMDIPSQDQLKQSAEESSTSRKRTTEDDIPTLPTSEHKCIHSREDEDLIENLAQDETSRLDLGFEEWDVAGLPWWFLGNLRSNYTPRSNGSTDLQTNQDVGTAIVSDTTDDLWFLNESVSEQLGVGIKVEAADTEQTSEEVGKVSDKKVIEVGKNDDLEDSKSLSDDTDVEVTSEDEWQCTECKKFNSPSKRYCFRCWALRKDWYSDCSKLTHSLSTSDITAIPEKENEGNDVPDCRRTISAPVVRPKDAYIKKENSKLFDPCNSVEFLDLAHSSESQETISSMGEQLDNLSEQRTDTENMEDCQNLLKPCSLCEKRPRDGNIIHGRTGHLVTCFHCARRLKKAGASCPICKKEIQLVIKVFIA
Target sequence (Q00987 whole entry, looked up): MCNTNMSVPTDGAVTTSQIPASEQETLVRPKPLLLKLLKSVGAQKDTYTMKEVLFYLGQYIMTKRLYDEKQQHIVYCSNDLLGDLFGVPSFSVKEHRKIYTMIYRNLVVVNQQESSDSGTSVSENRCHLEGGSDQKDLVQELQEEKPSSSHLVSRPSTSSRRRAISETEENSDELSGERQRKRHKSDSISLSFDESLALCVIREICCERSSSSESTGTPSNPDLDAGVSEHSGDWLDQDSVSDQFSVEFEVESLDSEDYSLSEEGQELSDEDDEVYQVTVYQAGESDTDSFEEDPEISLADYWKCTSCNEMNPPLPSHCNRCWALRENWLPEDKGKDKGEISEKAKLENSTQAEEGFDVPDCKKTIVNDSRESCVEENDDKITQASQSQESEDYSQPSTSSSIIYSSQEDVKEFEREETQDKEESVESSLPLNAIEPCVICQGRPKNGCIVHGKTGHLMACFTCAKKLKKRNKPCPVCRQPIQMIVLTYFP
CSC inhib: cancer stem cell inhibition; cancer stem cell-like cells viability, luminescence; inhibition, % at 7.5 µM; 1.1% of 300,000 active; in the data active means inhibition above about 75%; inconclusive means no clear call, values can overlap the other calls; tested in HMLE shEcad cells
T cruzi inh: T. cruzi replication inhibition | T. cruzi beta-gal in NIH3T3, luminescence, 90 h | inhibition, % (no concentration beside the values) | 1.4% of 300,000 active;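 active means mean inhibition across valid replicates above about 55%, limit read from the data; inconclusive means mean below that limit but half or more replicates reach it; inactive means mean below it, under half of replicates reach it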;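 further: signal also drops with host cell toxicity which is not excluded here; 0% = plate median of DMSO wells and 100% = zero luminescence signal; higher percent means less beta-gal luminescence so fewer parasites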
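Material: NIH/3T3 host cells with β-galactosidase reporter T. cruzi; Input: 5,000 host fibroblasts per well; Medium: DMEM, 2% fetal bovine serum; Compound: 50 nL DMSO compound solution per well; Schedule: 3 h host attachment, then at least 90 h co-culture; Detection: luminescent β-galactosidase signal after 60 min lysis.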
Mdm2 MdmX conf: human Mdm2/MdmX binding inhibition, confirmed; shares compounds with Mdm2-MdmX inh; luminescent assay; inhibition, % at 8 µM; 55% of 10,000 active; AID 489028; in the data active means inhibition above about 40%
FLuc counter: counter-screen for Mdm2/MdmX inhibitors: full-length luciferase; shares compounds with Mdm2-MdmX inh; SaOS-2 full-length luciferase counterscreen, luminescence; inhibition, % at 8 µM; 77% of 6,200 active;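 active means mean inhibition at 8 µM reaching about 37%, which flags the compound as non-specific, limit read from the data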;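 further: p53-null SaOS-2 cells with luciferase driven by a doxycycline-inducible promoter; compound on cells about two nights before reading with doxycycline added after day one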
Starred values were filed as active, the others as inactive; ? = inconclusive; . = no result shown. This is a sample that favours compounds with a hit; in the whole collection about 5.7% have one here.

SMILES | SKKanGAS inh | Calb FLC | Beta cell apopt | Mdm2-MdmX inh | CSC inhib | T cruzi inh | Mdm2 MdmX conf | others
COc1cc2c(cc1OC)C(Cc1ccc(O)c(Oc3ccc(C[C@H]4c5cc(OC)c(OC)cc5CCN4C)cc3)c1)N(C)CC2 (stereo not given in full) | . | . | -7 | 72* | 17 | . | 29
CCC(C)NCC(=O)Nc1ccc(-c2nc3cc(NC(=O)CNC(C)CC)ccc3o2)cc1 (stereo not given) | . | . | -1 | 100* | 19 | . | 42* | FLuc counter=36
Cc1cc(C)cc(OCc2nc3ncc(Br)cc3[nH]2)c1 | -3 | -20 | 48 | 81* | 39 | -3 | 74* | FLuc counter=31
Cc1cc(C(=O)CN2C(=O)c3ccccc3S2(=O)=O)c(C)n1-c1ccccc1 | 14 | -8 | 0 | 57* | -7 | 20 | 32
CC(=O)Nc1sc(N)nc1-c1ccccc1 | -3 | 15 | -9 | -1 | -1 | 4 | .
Cc1cc(C)cc(NC(=S)N(Cc2ccc(Br)cc2)Cc2ccc(C(=O)O)cc2)c1 | 34 | 62 | -2 | 9 | 12 | 2 | .
Cc1cc(NC(=O)CN2CCN(c3ccc(O)cc3)CC2)no1 | -6 | -24 | 5 | 5 | 28 | -25 | .
C=CC[C@]12CC=CC(=O)[C@@]1(O)O[C@H](c1ccc(OC)c(OC)c1)[C@H]2C | 0 | -2 | -6 | 50* | 39 | 22 | 30
CSc1nnc(NC(=O)c2nc(S(=O)(=O)Cc3ccccc3F)ncc2Cl)s1 | 7 | -7 | -43 | 100* | ? | -21 | 57* | FLuc counter=52*
C=CC[n+]1c(/C=C2\C=Cc3cc(C)ccc3N2CC)ccc2ccccc21 | 29 | ? | 109* | 85* | 49 | 66* | 70* | FLuc counter=28
COc1ccc(-c2nn(-c3ccccc3)cc2CO)cc1 | -6 | 3 | 3 | 17 | -5 | -1 | .
COc1ccc2nc(C)cc(Sc3nc4ccccc4s3)c2c1 | 17 | 4 | -47 | 78* | 59 | 0 | 19
COc1cc(C(=O)Nc2ccc3c(c2)N(C(=O)CCN(C)C)c2ccccc2CC3)cc(OC)c1OC | -2 | -25 | 1 | 61* | -2 | 79* | 41* | FLuc counter=100*
CCN1CCN(C(=O)/C(=C/c2cccs2)NC(=O)c2ccc(C)c(C)c2)CC1 | 1 | -1 | -9 | 14 | -7 | -1 | .
COC(=O)c1c(NC(=O)c2ccccc2)sc(C(N)=O)c1C | 0 | 7 | . | 7 | . | -16 | .
Cc1[nH]c2ccccc2c1/C=C/C(=O)c1ccccc1 | -8 | 28 | 15 | 1 | 58 | 38 | .
COc1ccc(CNCC(O)(c2ccccc2)c2ccc(Cl)cc2)cc1 (stereo not given) | 3 | -20 | 8 | 50* | 10 | 30 | 4
O=C(NCCc1nc2ccccc2[nH]1)c1ccc(F)cc1 | 4 | 4 | 4 | 18 | . | -8 | .
O=C(CCN1CCN(c2ccccc2)CC1)N/N=C/c1ccccc1O | 5 | 37 | 30 | 60* | 39 | 7 | 56* | FLuc counter=56*
Cc1ccccc1NC(=O)COC(=O)c1ccc(S(C)(=O)=O)c([N+](=O)[O-])c1 | 3 | ? | -19 | 55* | -8 | -7 | 33
O=C(CCc1ccccc1)NCCc1ccc(F)cc1 | 8 | 43 | -3 | 4 | 6 | -3 | .
O=C(NC(=S)Nc1cc(C(F)(F)F)ccc1N1CCOCC1)c1sc2ccccc2c1Cl | -5 | -5 | 8 | 50* | 35 | -6 | 19
CCN(CC)CCNCc1cc(Br)ccc1OCC(=O)NCc1ccccc1 | 3 | -16 | 3 | -15 | 11 | 16 | .
Nn1cnc2c(c1=O)C1(CCCCC1)Cc1ccccc1-2 | -7 | -18 | . | -10 | -1 | 3 | .
O=C(Cc1ccc(F)cc1)Nc1nc(-c2ccc(F)cc2)cs1 | 5 | -3 | 2 | 13 | -5 | -5 | .
SMILES | SKKanGAS inh | Calb FLC | Beta cell apopt | Mdm2-MdmX inh | CSC inhib | T cruzi inh | Mdm2 MdmX conf | others
CCOC(=O)CSC1=NC(=O)/C(=C/c2ccc(OC)cc2)S1 | 1 | -16 | -19 | 76* | 73 | -31 | 53* | FLuc counter=32
O=C(CCN1C(=O)/C(=C/c2ccccc2F)SC1=S)NCCc1ccc(O)cc1 | -3 | -7 | . | 71* | 8 | -9 | 53* | FLuc counter=33
CC(C)(C)C(=O)NNC(=O)c1cc(C(C)(C)C)nn1Cc1ccccc1 | 3 | 4 | -8 | 7 | -18 | 21 | .
COc1ccc(-c2nc(CN3CCC(C(=O)NC4CCN(Cc5ccccc5)CC4)CC3)c(C)o2)cc1OC | -2 | -28 | 10 | 80* | -12 | 18 | 49* | FLuc counter=55*
CC(C)(C#CC(O)(c1ccccc1)c1ccccc1)N1CCCC1 | -3 | -8 | 0 | 1 | -9 | 2 | .
CCOc1ccc2nc(NC(=O)C3CSC4(C)CCC(=O)N34)sc2c1 (stereo not given) | . | . | 2 | 12 | . | . | .
Cc1nc(NC(=O)c2ccccc2)sc1-c1csc(NCc2ccccc2)n1 | 17 | 11 | 11 | -12 | -3 | -10 | .
OCCN1CCN(c2ncnc3ccc(Br)cc23)CC1 | -3 | -4 | . | 51* | . | -11 | 60* | FLuc counter=45*
COc1cc(SC#N)ccc1N=Cc1c(C)[nH]n(-c2ccc(C)c(C)c2)c1=O | 5 | 11 | 79* | 87* | 97* | 28 | 91* | FLuc counter=52*
Cc1ccc(NC(=O)c2nc[nH]c2C(=O)N[C@H](C)c2ccccc2)cc1 | . | . | -3 | 10 | 22 | . | .
Cc1ccc2nc(SCC(=O)N3CCN(c4ccccc4)CC3)[nH]c2c1 | 4 | 0 | 1 | 5 | -2 | -2 | .
CC(C(=O)Nc1cc(Cl)cc(Cl)c1)N1CCCC1 (stereo not given) | -2 | 2 | . | -4 | . | 6 | .
COc1ccc(/C=N/NC(=O)c2cccc(Br)c2)cc1Cn1cc(Cl)cn1 | 10 | 4 | 1 | 60* | . | 3 | 50* | FLuc counter=67*
CCOc1ccc2c(c1)C(=O)C(=O)N2CC1COc2ccccc2O1 (stereo not given) | 1 | -20 | 3 | 69* | 19 | 7 | 30
O=C(NCCNC(=O)c1ccccc1F)c1ccccn1 | 2 | -7 | -1 | -20 | -12 | 6 | .
CCCc1ccc2oc(C(=O)N3CCCC3)c(C)c2c1 | 1 | 3 | . | -22 | . | -1 | .
CCCCCCCCCCOC(=O)Cn1c(COc2ccccc2)[n+](C)c2ccccc21 | 81* | 41 | 129* | 69* | 103* | 73* | 72* | FLuc counter=20
Cc1ccc(S(=O)(=O)Nc2cccc(C(=O)NCCCn3ccnc3)c2)cc1F | 1 | 1 | -10 | 6 | 8 | -7 | .
CCOC(=O)c1ccc(-c2ccc(/C=N/NC(=O)CN(c3ccccc3Br)S(C)(=O)=O)o2)cc1 | 30 | 0 | 8 | 51* | 41 | 9 | -4
Cc1nc2ncccn2c1-c1csc(Nc2ccc(N(C)C)cc2)n1 | 7 | -4 | . | . | . | -8 | .

From PubChem
